Measurements published in ChEMBL document CHEMBL3244384, “3,4-Methylenedioxyphenyl-, isopropylidenedioxyphenyl-, and benzyl-substituted chiral 2-aminosuccinimides and 3-aminopyrrolidines. Stereoselective investigations of potential anti-parkinsonian, antipsychotic, and anticonvulsant activities” (J Med Chem, 1977).
Calls of active or inactive are those of the source.

Columns and labels:
[1] = Neurotoxicity in ip dosed albino CD-1 mouse by rotarod test; format: toxicity, organism-based; conditions: in vivo
Method in brief: (§1)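 Male CD-1 mice (20-25 g), groups of 6-12, given ip doses in aqueous solution (1.0 mL/100 g). Neurotoxicity = failure to stay 1 min on a rod turning at 6 rpm. Time of peak central activity found. TD50 and 95% limits by Litchfield-Wilcoxon from at least three points in the 10-90% range.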

Mus musculus [2] = assay: Neurotoxicity in ip dosed albino CD-1 mouse assessed as time to peak central activity by rotarod test; format: toxicity, organism-based; conditions: in vivo; method in brief: as §1
Mus musculus [3] = assay: Anticonvulsant activity in ip dosed albino CD-1 mouse assessed as protection from maximal electroshock-induced seizures measured at time of peak effect; format: functional; conditions: CD-1, ip
Method in brief: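 Male CD-1 mice (20-25 g) dosed ip in aqueous solution (1.0 mL/100 g). At time of peak rotarod activity, MES given by corneal electrodes (50-mA ac, 0.2 s). End point: abolition of hindlimb-extensor component.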

Mus musculus [4] = assay: Anticonvulsant activity in ip dosed albino CD-1 mouse assessed as threshold ratio for pentylenetetrazole-induced clonic seizures at 0.5 time TD50 measured at time of peak effect relative to saline-treated control; format: functional
Method in brief: (§2)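 Male CD-1 mice (20-25 g) given saline or 0.5 TD50 test compound ip. At time of peak activity, pentylenetetrazole (0.5%) infused iv at 0.51 mL/min until minimal (clonic) or maximal (tonic-clonic) seizure. Threshold ratio = mean mg/kg pentylenetetrazole in treated mice ÷ mg/kg in saline mice, with 95% confidence intervals.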

Mus musculus [5] = assay: Anticonvulsant activity in ip dosed albino CD-1 mouse assessed as threshold ratio for pentylenetetrazole-induced tonic-clonic seizures at 0.5 time TD50 measured at time of peak effect relative to saline-treated control; format: functional; method in brief: as §2
Mus musculus [6] = assay: Anti-parkinsonian activity in ip dosed albino CD-1 mouse assessed as inhibition of oxotremorine-induced diarrhea at 0.25 to 1 time TD50 administered 30 mins prior challenge; format: functional, organism-based
Method in brief: (§3)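 Male CD-1 mice (20-25 g), groups of five, given test compound ip (aqueous, 1.0 mL/100 g) or saline 30 min before oxotremorine 1 mg/kg ip. Tremor intensity scored 0 absent, 1 mild, 2 moderate, 3 severe, summed over five animals; diarrhea and salivation also observed.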

Mus musculus [7] = assay: Anti-parkinsonian activity in ip dosed albino CD-1 mouse assessed as inhibition of oxotremorine-induced salivation at 0.25 to 1 time TD50 administered 30 mins prior challenge; format: functional, organism-based; method in brief: as §3
Mus musculus [8] = assay: Anti-parkinsonian activity in ip dosed albino CD-1 mouse assessed as inhibition of oxotremorine-induced tremor at 0.25 to 1 time TD50 administered 30 mins prior challenge; format: functional, organism-based; method in brief: as §3
[9] = Protective index, ratio of TD50 for neurotoxicity to ED50 for anticonvulsant activity in ip dosed albino CD-1 mouse; format: toxicity, organism-based; conditions: in vivo, read-out: Ratio TD50/ED50
Method in brief: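 Groups of 6-12 male CD-1 mice dosed ip across a range giving at least three points at 10-90% MES protection or rotarod neurotoxicity. ED50 and TD50 by Litchfield-Wilcoxon; PI = TD50/ED50, not calculated when protection is below 50%.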

Mus musculus [10] = assay: Toxicity in albino CD-1 mouse assessed as twitching at >/= 6.1 mmol/kg, ip; format: organism-based; conditions: in vivo
Mus musculus [11] = assay: Toxicity in albino CD-1 mouse assessed as increased excitability to touch at >/= 6.1 mmol/kg, ip; format: organism-based; conditions: in vivo
Mus musculus [12] = assay: Toxicity in albino CD-1 mouse assessed as occasional clonic seizure-like movements at >/= 6.1 mmol/kg, ip; format: organism-based; conditions: in vivo
Mus musculus [13] = assay: Toxicity in albino CD-1 mouse assessed as loss of righting reflex at >/= 6.1 mmol/kg, ip; format: organism-based; conditions: in vivo
Mus musculus [14] = assay: Toxicity in albino CD-1 mouse assessed as behavioral effect at 2.81 mmol/kg, ip; format: organism-based; conditions: in vivo
[15] = Antagonist activity at acetylcholine receptor (unknown origin); parameters: species or system Homo sapiens
Mus musculus [16] = assay: Anti-parkinsonian activity in ip dosed albino CD-1 mouse assessed as inhibition of oxotremorine-induced tremor administered 30 mins prior challenge; format: functional, organism-based; method in brief: as §3
Mus musculus [17] = assay: Toxicity in albino CD-1 mouse assessed as sedation at >/= 2.68 mmol/kg, ip; format: organism-based; conditions: in vivo
Mus musculus [18] = assay: Toxicity in albino CD-1 mouse assessed as loss of righting reflex at >/= 2.68 mmol/kg, ip; format: organism-based; conditions: in vivo
Mus musculus [19] = assay: Toxicity in albino CD-1 mouse assessed as mortality at >/= 2.68 mmol/kg, ip; format: organism-based; conditions: in vivo
Mus musculus [20] = assay: Toxicity in albino CD-1 mouse assessed as clonic-like seizure activity at >/= 2.68 mmol/kg, ip; format: organism-based; conditions: in vivo

Row | SMILES | TD50 [1] [µmol/kg] | Time (Mus musculus [2]) [min] | ED50 (Mus musculus [3]) [µmol/kg] | Ratio (Mus musculus [4]) | Ratio (Mus musculus [5]) | Activity (Mus musculus [6]) | Activity (Mus musculus [7]) | Activity (Mus musculus [8]) | selectivity ratio [9] | Activity (Mus musculus [10]) | Activity (Mus musculus [11]) | Activity (Mus musculus [12]) | Activity (Mus musculus [13]) | Activity (Mus musculus [14]) | pA2 [15] | Activity (Mus musculus [16]) | Activity (Mus musculus [17]) | Activity (Mus musculus [18]) | Activity (Mus musculus [19]) | Activity (Mus musculus [20])
1 | Cl.N[C@@H]1CC(=O)N(c2ccc3c(c2)OCO3)C1=O | 3330 | 45 | 3330 | 1.03 | 0.75 | Active | Active | inactive |  |  |  |  |  |  |  |  |  |  |  | 
2 | CC(=O)N[C@H]1CC(=O)N(Cc2ccccc2)C1=O | 5280 | 30 | 1200 | 1.06 | 1.11 |  |  |  | 4.41 | Toxic | Toxic | Toxic | Toxic |  |  |  |  |  |  | 
3 | CCC1(C)CC(=O)NC1=O (stereo not given) [ETHOSUXIMIDE] | 2320 | 5 | 2320 | 1.34 | 1.71 |  |  |  |  |  |  |  |  |  |  |  |  |  |  | 
4 | CN1C(=O)OC(C)(C)C1=O [TRIMETHADIONE] | 3980 | 5 | 3720 | 2.05 | 2.25 |  |  |  | 1.07 |  |  |  |  |  |  |  |  |  |  | 
5 | Cl.N[C@@H]1CC(=O)N(Cc2ccc3c(c2)OCO3)C1=O | 1830 | 15 | 720 | 1.61 | 1.18 |  |  |  | 2.54 |  |  |  |  | Non-toxic |  |  |  |  |  | 
6 | Cl.N[C@H]1CC(=O)N(Cc2ccc3c(c2)OCO3)C1=O | 2000 | 15 | 700 | 1.54 | 1.09 |  |  |  | 2.85 |  |  |  |  | Non-toxic |  |  |  |  |  | 
7 | CCN[C@@H]1CCN(c2ccccc2)C1 |  |  |  |  |  |  |  |  |  |  |  |  |  |  | 3.5 |  |  |  |  | 
8 | Cl.N[C@H]1CC(=O)N(c2ccc3c(c2)OCO3)C1=O | 5040 | 45 | 5040 | 1.08 | 0.92 | Active | Active | inactive |  |  |  |  |  |  |  |  |  |  |  | 
9 | O=C1N=C([O-])NC1(c1ccccc1)c1ccccc1.[Na+] [PHENYTOIN SODIUM] | 220 | 45 | 22 | 1.07 | 2.08 |  |  |  | 10 |  |  |  |  |  |  |  |  |  |  | 
10 | CC1(C)Oc2ccc(N3C(=O)C[C@@H](N)C3=O)cc2O1.Cl | 960 | 15 | 570 | 1.28 | 1.66 | inactive | inactive | Active | 1.68 |  |  |  |  |  |  | Dose-dependent effect | Toxic | Toxic | Toxic | Toxic
11 | CC(=O)N[C@@H]1CC(=O)N(Cc2ccccc2)C1=O | 4760 | 30 | 1460 | 1.36 | 0.85 |  |  |  | 3.25 | Toxic | Toxic | Toxic | Toxic |  |  |  |  |  |  | 
12 | CC1(C)Oc2ccc(N3C(=O)C[C@H](N)C3=O)cc2O1.Cl | 1220 | 30 | 840 | 1.36 | 1.34 | inactive | inactive | Active | 1.45 |  |  |  |  |  |  |  | Toxic | Toxic | Toxic | Toxic
